Screening data as filed in PubChem BioAssay.
Apaf-1 act: activators of human Apaf-1 apoptosome, primary screen, biochemical, DEVD-Rh110 fluorescence, uHTS. Apoptotic protease-activating factor 1 (Homo sapiens), O14727. Apaf-1 apoptosome caspase-3 activation; active compounds read low. activity change, negative = activation, % at 20 µM. 0.31% of 330,000 active. AID 489031, 2010;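 active = activity change at or below -40% at 20 µM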
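Assay system – biochemical Apaf-1 apoptosome reconstitution · Medium – 20 mM HEPES buffer, pH 7.5, containing CHAPS and BSA · Incubation – 30 min preincubation, 50 min reaction, room temperature · Measured by – Caspase-3-released Rh110 fluorescence, 540 nm emission, 480 nm excitation · Read-out – Caspase-3 cleavage activity downstream of Apaf-1 activation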
Rh110 interf act: Rh110 fluorescence interference by putative Apaf-1 activators, confirmation, artefact control for Apaf-1 activator project, biochemical, 20 µM; shares compounds with Apaf-1 act; fluorescence interference (activity change), % at 20 µM, hits read low; 980 tested, under 10 active; quenched caspase reaction, Ex480/Em540;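 active = mean activity change at or below -40% when tested at 20 µM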
Apaf-1 act conf2: Apaf-1 activators, single-dose retest, confirmation, biochemical, fluorescence, DEVD-Rh110, 20 µM; shares compounds with Apaf-1 act; reconstituted apoptosome caspase-3 activity; active compounds read low; activity change, negative = activation, % at 20 µM; 5% of 980 active; AID 504617, 2011;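 active = mean activity change at or below -40%, meaning activation of 40% or more, at 20 µM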
* marks the source's active call; other numbers are inactive results; · = no result given. Only a sample is shown.

SMILES | Apaf-1 act | Rh110 interf act | Apaf-1 act conf2
CCOC(=O)Nc1ccc2c(c1)N(C(=O)OCCN(C)C)c1ccccc1CC2 | -1 | · | ·
COCCN(C(=O)CSc1nc(N)cc(=O)[nH]1)c1c(N)n(Cc2ccccc2)c(=O)[nH]c1=O | 45 | · | ·
COc1cc(S(=O)(=O)Nc2ccccc2)ccc1NC=O | -49* | -3 | 11
COc1cccc(-c2nnc(SC(C(=O)c3c[nH]c4ccccc34)c3ccccc3)n2C)c1 (centres undefined) | 43 | · | ·
O=C(c1ccccc1)c1ccc2c(c1)OCCOCCOCCOCCO2 | -208* | 1 | 1
COc1ccc(C(C(=O)NC2CCCC2)N(Cc2ccc(F)cc2)C(=O)c2ccn[nH]2)cc1OC (centres undefined) | -105* | -5 | 10
CCC(C)(C(=O)NC1CCCC1)N(C(=O)c1ccccn1)c1ccc(C)cc1 (centres undefined) | -78* | 6 | 14
CC(=O)Nc1ccc(CN2CCc3c([nH]c4ccccc34)C2C(C)(C)C)cc1 (centres undefined) | -55* | 9 | 15
CCc1ccc(S(=O)(=O)Nc2cc(SCC(=O)O)c(O)c3ccccc23)cc1 | 71 | · | ·
COc1ccccc1NC(=O)C1=C(C)Nc2nnnn2C1c1cccc(C)c1 (centres undefined) | -71* | 6 | 14
C=CC(=O)Nc1ccc(N(C)c2ccnc(Nc3ccc(N4CCN(C)CC4)cc3)n2)cc1 | 62 | · | ·
CC(C)N(C(=O)[C@H]1C[C@H](CC(=O)NCCC2=CCCCC2)C(=O)N2CCc3c([nH]c4ccc(Cl)cc34)[C@]12C)C(C)C | 44 | · | ·
Nc1ccnc(C(F)(F)F)c1C(=O)c1ccccc1 | -43* | 7 | 0
O=C(c1ccccc1)[C@@H]1[C@@H](C(=O)c2ccc(F)cc2)[C@@]2(C(=O)Nc3ccccc32)[C@H]2c3ccccc3C=CN12 | 64 | · | ·
Cc1cc2cc(CNC(=O)NC3CCCCC3)ccc2n1C | 51 | · | ·
COc1cc(C(=O)N2CCN(c3cccc(C)c3C)CC2)ccc1OCC(=O)N1CCOCC1 | 51 | · | ·
COC(=O)c1ccccc1S(=O)(=O)N1CCC(C(=O)N2CCC2)CC1 | 55 | · | ·
O=C(C1CCCN(S(=O)(=O)c2cnc[nH]2)C1)N1CCN(Cc2ccccc2)CC1 (centres undefined) | 40 | · | ·
Cc1oc2cc(OCC(=O)O)ccc2c(=O)c1Oc1ccccc1 | -100* | 4 | 12
O=C(NNC(=O)C1CC1)c1ccccc1[N+](=O)[O-] | -60* | 0 | 9
CN(C)CCOc1ccc(-c2c(-c3ccsc3)sc3ccccc23)cc1 | 71 | · | ·
O=C(OCc1nc2ccccc2s1)c1ccc([N+](=O)[O-])o1 | 69 | · | ·
COCCOC(=O)c1[nH]c2c(c1C)C(=O)C(C(=O)OC)C(C)C2 (centres undefined) | -68* | -3 | 10
O=C(NC1CCCC1)c1ccc2nc(-c3ccco3)c(-c3ccco3)nc2c1 | 44 | · | ·
Cc1cccc(NC(=O)CSCC(=O)N(C)Cc2ccc(Cl)c(Cl)c2)c1 | 63 | · | ·
SMILES | Apaf-1 act | Rh110 interf act | Apaf-1 act conf2
COc1ccc(CN(C)C(=O)c2cc(S(=O)(=O)NCc3ccccc3)ccc2C)c(OC)c1 | 61 | · | ·
COC(=O)CCC(=O)OC1(C)C(=O)C=C2C=C(C3CC3)N(CCN3CCOCC3)C=C2C1=O (centres undefined) | 46 | · | ·
O=C(c1ccco1)N1CCN(C(=O)c2cn(-c3ccccc3)nc2-c2ccc(F)cc2)CC1 | 72 | · | ·
O=C(NCCc1ccccc1)C1CCCN1C(=O)Nc1ccc(F)cc1 (centres undefined) | -43* | 6 | 12
O=C(O)CC1S/C(=N/N=C/c2ccc(-c3ccc(Cl)cc3[N+](=O)[O-])o2)NC1=O (centres undefined) | 52 | · | ·
COc1ccc(C(=O)/C=C/N(C)C)cc1OC | -107* | 3 | 8
CC(C)Cn1c(N)c(C(=O)NCC2CCCO2)c2nc3ccccc3nc21 (centres undefined) | 65 | · | ·
COc1cccc(C(c2c(C)[nH]n(-c3ccccc3)c2=O)c2c(C)[nH]n(-c3ccccc3)c2=O)c1O | 94 | · | ·
CC(C)=CCC/C(C)=C/CNC(=O)C[C@H]1C[C@H](C(=O)N2CCOCC2)[C@@]2(C)c3[nH]c4cc(-c5ccco5)ccc4c3CCN2C1=O | 44 | · | ·
COC(=O)Nc1nnc(COc2ccccc2)s1 | -573* | 6 | 11
COc1ccc(CN2CCC(C(=O)Nc3ccc(Oc4cccnc4)cc3)CC2)cc1 | 58 | · | ·
COc1nc(N/N=C/c2ccc(-c3ccccc3[N+](=O)[O-])o2)nc(N2CCOCC2)n1 | 54 | · | ·
CN(C)C(=O)c1ccc(NC(=O)c2sccc2-c2ccccc2)cc1 | 45 | · | ·
CCN(CC)C(=O)C(=O)c1c(-c2ccccc2)[nH]c2ccccc12 | -510* | 10 | 17
c1coc(-c2nnc(-c3ccco3)nn2)c1 | 84 | · | ·
